One test has as its target CaM34 (D95A/D131A CaM) (Homo sapiens, UniProt P0DP23, D132A/D96A). Description: Ca^2+ dissociation kinetics of CaM34 complexes with Cx32 peptides. The class given is binding. The note with it: Table 3, CaM34 + C-terminal peptide, n = 2; for k2 (EF2, N-terminal CaM lobe): 10 μM peptide, 21 °C, mean ± S.D.
The next test addresses CaM (Homo sapiens, UniProt P0DP23). The experiment in a line: Ca^2+ dissociation kinetics of CaM complexes with Cx32 peptides. The class given is binding. The note with it: for relative amplitude A1 (EF1) / relative amplitude A2 (EF2) / relative amplitude A3 (EF3) / relative amplitude A4 (EF4): Table 3, CaM + C-terminal peptide, n = 3 (208-226), 2 (208-227). In outline:
(§1)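 Human liver wild-type CaM and the EF-hand mutants CaM12 (D22A/D58A) and CaM34 (D95A/D131A) were expressed in E. coli and HPLC-purified, EGTA-free. In stopped flow, 90 µM quin 2 with no added Ca2+ was mixed with 3 µM CaM or CaM·peptide in 50 µM Ca2+ buffer (mixing-chamber concentrations). Buffer was 50 mM K+-PIPES pH 7.0, 100 mM KCl, 2 mM MgCl2.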

In the next test the target is CaM12 (D22A/D58A CaM) (Homo sapiens, UniProt P0DP23, D23A/D59A). The experiment in a line: Ca^2+ dissociation kinetics of CaM12 complexes with Cx32 peptides. The note with it: n = 1; for k4 (EF4, C-terminal CaM lobe) / relative amplitude A3 (EF3) / relative amplitude A4 (EF4): Table 3, CaM12 + C-terminal peptide; for k4 (EF4, C-terminal CaM lobe): 21 °C. The class given is binding. The method, boiled down: as §1

The target of the next test is TA-CaM. The note with it: cited from earlier work.
In test [1] the target is T1, DA-CaM (Homo sapiens, UniProt P0DP23, T111C/T35C). Description: Conformation of CaM in peptide complexes: donor quenching of DA-CaM. In kind it is binding. The note with it: 433 nM DA-CaM, 0.5 mM CaCl2; further addition of 4.4 μM peptide. In outline: (§2)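 DA-CaM was made from T34C/T110C CaM randomly labeled with IAEDANS (donor) and DDP (quencher), then HPLC-fractionated into lobe-specific labeled species. Equilibrium titration used increasing peptide concentrations on a spectrofluorimeter. Donor quenching indicated CaM compactness in the complex, and Kd came from fitting the binding data.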

Another test addresses AEDANS-T34C/T110C-CaM (Homo sapiens, UniProt P0DP23, T111C/T35C). The experiment in a line: Equilibrium fluorescence titration of AEDANS-T34C/T110C-CaM with Cx32 208–226. The class given is binding.
In test [2] the target is T1, DA-CaM. Description: Equilibrium fluorescence titration of DA-CaM with Cx32 1–19. In kind it is binding. The method, boiled down:
as §2

The conditions of test [3]: cited from earlier work.
Test [4] in a line: Ca^2+ dissociation kinetics of CaM and mutant CaMs without peptide. The class given is binding. The note with it: no peptide; calibration of ΔRF per site. In outline:
as §1

Where no end group is shown, it is not given here.

As to “Ac-EVVYLIIRACARRAQRRSNP-NH2 [Cx32 208–227]”, at CaM34 (D95A/D131A CaM), the “k2 (EF2, N-terminal CaM lobe)” value came out at 169 ± 5.6 s⁻¹; the “relative amplitude A1 (EF1)” value turned out to be 0.5; the “relative amplitude A2 (EF2)” value came out at 1. Besides, the “involvement of the N-lobe EF hand binding” value at CaM (CaM complex, 10 μM peptide) is 50%. Besides, at CaM, the “relative amplitude A1 (EF1)” value turned out to be 0.5, the “relative amplitude A2 (EF2)” value is 1.5, the “relative amplitude A3 (EF3)” value turned out to be 1 and the “relative amplitude A4 (EF4)” value is 1. On CaM (compared with 208–226 peptide), the “relative affinity for CaM, in words” value is on record as “higher affinity for CaM than the 208–226 peptide”. Moreover, at CaM12 (D22A/D58A CaM) (10 μM peptide), the “rate constant for both C-lobe EF hands of CaM12·peptide complex” value worked out at 3.1 ± 0.1 s^–1 and the “k4 (EF4, C-terminal CaM lobe)” value turned out to be 3.1 ± 0.1 s⁻¹. Besides, on CaM12 (D22A/D58A CaM), the “relative amplitude A3 (EF3)” value was 0.5 and the “relative amplitude A4 (EF4)” value is on record as 1.

Broadly, the Kd is the constant that tells how readily two partners part at equilibrium. On to “Cx32 1–21: peptide, consisting of residues 1–21, which represents the N-terminal tail CaM-binding domain of Cx32”, for which the Kd at TA-CaM (TA-CaM (Lys75-modified fluorescent CaM), Ca^2+-dependent) was 27 nM.

“Cx32 216–230: peptide representing residues 216–230 of the Cx32 C-terminal tail (ACARRAQRRSNPPSR; UniProt P08034 216-230, looked up, fragment)”: in the test with TA-CaM (compared with 208–226 peptide), the “relative affinity for CaM, in words” value was “higher affinity than the 208–226 peptide”.

EVVYLIIRACARRAQRRSN [Cx32 208–226]: the “donor AEDANS fluorescence on increasing the peptide concentration” value on DA-CaM [1] was “a blue shift was seen in the donor AEDANS fluorescence”. The substance further yielded a Kd on AEDANS-T34C/T110C-CaM of 3450 ± 1090 nM. Moreover, the “increase in fluorescence on peptide binding (fold)” value on AEDANS-T34C/T110C-CaM (donor-only labeled probe AEDANS-T34C/T110C-CaM) was determined as 2.5 fold. The “k2 (EF2, N-terminal CaM lobe)” value on CaM34 (D95A/D131A CaM) came to 173 ± 0.4 s⁻¹. Besides, at CaM, the “relative amplitude A1 (EF1)” value worked out at 1, the “relative amplitude A2 (EF2)” value is recorded as 1, the “relative amplitude A3 (EF3)” value turned out to be 1 and the “relative amplitude A4 (EF4)” value worked out at 1. The “k4 (EF4, C-terminal CaM lobe)” value on CaM12 (D22A/D58A CaM) (10 μM peptide) amounted to 1.6 ± 0.1 s⁻¹. Besides, at CaM12 (D22A/D58A CaM), the “relative amplitude A3 (EF3)” value is recorded as 1 and the “relative amplitude A4 (EF4)” value worked out at 1.

Turning to MNWTGLYTLLSGVNRHSTA [Cx32 1–19], the Kd at DA-CaM [2] is 1140 ± 100 nM.

Regarding calmodulin [CaM], the “higher Ca^2+ affinity of the C-terminal lobe of apo CaM (fold)” value in [3] (Ca^2+-free (apo) CaM, C-lobe vs N-lobe) was “about 5 fold”. Besides, the “Ca^2+ dissociation from the two N-terminal lobe sites, estimated” value in test [3] (no peptide) is listed as ~1000 s^–1. Also, the “ΔRF of two measurable (C-lobe) sites” value in [4] is 0.08.

The record behind these values is paper PMC2555998 (The Journal of Biological Chemistry, 2008).
